Drawing on ChEMBL document CHEMBL3351814, “Discovery of selective hexapeptide agonists to human neuromedin U receptors types 1 and 2” (J Med Chem, 2014), this text covers Activity for 30 compounds.

One assay concerns the target Neuromedin-U receptor 2 (Homo sapiens, UniProt Q9GZQ4). The experiment in a line: Agonist activity at human NMUR2 expressed in HEK293 cells at 1 to 100 nM by calcium mobilization assay relative to NMU. Format: functional, cell-based. The method in brief: (§1)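 HEK293 cells transiently transfected with human NMUR1 or NMUR2 plasmid (FuGENE6), reseeded 18 h post-transfection at 4.0 × 10^4 cells/well on poly-D-lysine. After 18 h, loaded 40 min with 4 μM Fluo-4-AM in HBSS/HEPES/probenecid buffer pH 7.4 with 1% FCS, then washed. Peptides in buffer with 0.05% BSA and 0.001% Triton X-100. Maximal FLIPR signal expressed as % of hNMU at 1000 nM.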
Background: A change in cytosolic calcium serves as a functional read-out for many receptors and channels.

Assay [1] has as its target T1, Neuromedin-U receptor 1 (Homo sapiens) (UniProt Q9HB89).
T1 sequence (whole entry): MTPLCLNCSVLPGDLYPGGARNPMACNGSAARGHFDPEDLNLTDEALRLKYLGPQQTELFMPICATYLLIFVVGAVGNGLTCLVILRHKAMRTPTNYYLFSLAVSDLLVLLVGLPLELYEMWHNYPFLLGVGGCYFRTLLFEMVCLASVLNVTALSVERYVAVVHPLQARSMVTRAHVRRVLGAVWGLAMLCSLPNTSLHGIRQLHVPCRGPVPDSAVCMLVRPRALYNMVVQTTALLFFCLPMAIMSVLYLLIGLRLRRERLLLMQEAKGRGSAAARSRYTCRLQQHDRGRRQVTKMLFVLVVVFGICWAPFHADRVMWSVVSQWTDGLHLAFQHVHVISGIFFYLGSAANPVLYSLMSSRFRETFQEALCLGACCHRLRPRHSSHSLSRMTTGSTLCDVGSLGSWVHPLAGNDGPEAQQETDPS
The experiment in a line: Agonist activity at human NMUR1 expressed in HEK293 cells at 1 to 100 nM by calcium mobilization assay relative to NMU. Format: functional, cell-based. In a few lines: as §1

The source made the active and inactive calls. The rule behind the calls is not given here. Where a SMILES comes first, the peptide text is derived from it. [ ]: non-standard residue; d: D form. The star is where a group is joined. Quinoline(6-carbonyl) = O=C(c1ccc2ncccc2c1)*; Propanoyl(3-(3-pyridyl)) = O=C(CCc1cccnc1)*; Acetyl(pyridin-2-yl) = O=C(Cc1ccccn1)*; 1Nal = N[C@@H](Cc1cccc2ccccc12)C(=O)O; Butanoyl(4-cHex) = O=C(CCCC1CCCCC1)*; Propanoyl(3-cHex) = O=C(CCC1CCCCC1)*; Acetyl(3-pyridyl) = O=C(Cc1cccnc1)*; Acetyl(4-pyridyl) = O=C(Cc1ccncc1)*; Butanoyl(4-Ph) = O=C(CCCc1ccccc1)*; Hydrocinnamoyl = O=C(CCc1ccccc1)*; Quinaldoyl = O=C(c1ccc2ccccc2n1)*; Tic = O=C(O)[C@@H]1Cc2ccccc2CN1; Cha = N[C@@H](CC1CCCCC1)C(=O)O; Agb = N=C(N)NCC[C@H](N)C(=O)O; Agp = N=C(N)NC[C@H](N)C(=O)O; Chg = N[C@H](C(=O)O)C1CCCCC1; Nle = CCCC[C@H](N)C(=O)O; Dab = NCC[C@H](N)C(=O)O; Nva = CCC[C@H](N)C(=O)O; Dap = NC[C@H](N)C(=O)O; PhAc = O=C(Cc1ccccc1)*; X1 = O=C(Cn1ccnc1)*

Chain of Neuromedin-U receptor 2 (Q9GZQ4 whole entry): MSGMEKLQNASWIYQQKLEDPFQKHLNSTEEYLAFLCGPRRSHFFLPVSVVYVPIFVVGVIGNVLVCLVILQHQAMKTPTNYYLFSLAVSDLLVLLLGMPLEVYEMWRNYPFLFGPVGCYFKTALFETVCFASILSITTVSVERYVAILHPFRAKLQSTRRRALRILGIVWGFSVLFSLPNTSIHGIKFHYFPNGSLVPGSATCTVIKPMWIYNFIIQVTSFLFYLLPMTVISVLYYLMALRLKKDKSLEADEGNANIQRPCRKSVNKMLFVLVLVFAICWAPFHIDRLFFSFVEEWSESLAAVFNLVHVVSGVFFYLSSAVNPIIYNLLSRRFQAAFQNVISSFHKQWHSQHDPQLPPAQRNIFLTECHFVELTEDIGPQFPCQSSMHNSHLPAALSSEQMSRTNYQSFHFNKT

For the compound `CC(C)C[C@H](NC(=O)CCCC1CCCCC1)C(=O)N[C@@H](Cc1ccccc1)C(=O)N[C@@H](CCCNC(=N)N)C(=O)N1CCC[C@H]1C(=O)N[C@@H](CCCNC(=N)N)C(=O)N[C@@H](CC(N)=O)C(N)=O` ({Butanoyl(4-cHex)}-LFRPRN-NH2), on Neuromedin-U receptor 2, the outcome was Active. `CCCC[C@H](NC(=O)[C@H](CC(C)C)NC(=O)CCC1CCCCC1)C(=O)N[C@@H](CN)C(=O)N1CCC[C@H]1C(=O)N[C@@H](CCCNC(=N)N)C(=O)N[C@@H](CC(N)=O)C(N)=O` ({Propanoyl(3-cHex)}-L[Nle][Dap]PRN-NH2): the result at Neuromedin-U receptor 2 was Active. The same measure, in the same setting: the value for `CC(C)C[C@H](NC(=O)CCc1ccccc1)C(=O)N[C@@H](Cc1ccccc1)C(=O)N[C@@H](CNC(=N)N)C(=O)N1CCC[C@H]1C(=O)N[C@@H](CCCNC(=N)N)C(=O)N[C@@H](CC(N)=O)C(N)=O` (Hydrocinnamoyl-LF[Agp]PRN-NH2) was “Active”.

For `CC(C)C[C@H](NC(=O)CCc1ccccc1)C(=O)N[C@@H](Cc1ccccc1)C(=O)N[C@@H](CCCNC(=N)N)C(=O)N1CCC[C@H]1C(=O)N[C@@H](CCCNC(=N)N)C(=O)N[C@@H](CCN)C(N)=O` (Hydrocinnamoyl-LFRPR[Dab]-NH2), the result (on Neuromedin-U receptor 2; in assay [1]) was inactive.

Take `CC(C)C[C@H](NC(=O)CCc1ccccc1)C(=O)N[C@@H](Cc1ccccc1)C(=O)N[C@@H](CCCNC(=N)N)C(=O)N1CCC[C@H]1C(=O)N[C@@H](CCCNC(=N)N)C(=O)N[C@@H](CCC(N)=O)C(N)=O` (Hydrocinnamoyl-LFRPRQ-NH2): the result (at Neuromedin-U receptor 2; in assay [1]) was inactive.

In the case of `N=C(N)NCCC[C@H](NC(=O)[C@@H]1CCCN1C(=O)[C@H](CCCNC(=N)N)NC(=O)[C@H](Cc1ccccc1)NC(=O)[C@H](Cc1ccccc1)NC(=O)CCc1cccnc1)C(=O)N[C@@H](CC(N)=O)C(N)=O` ({Propanoyl(3-(3-pyridyl))}-FFRPRN-NH2), the result in assay [1] was Active. As for `CC(C)C[C@H](NC(=O)CCC1CCCCC1)C(=O)N[C@H](C(=O)N[C@@H](CN)C(=O)N1CCC[C@H]1C(=O)N[C@@H](CCCNC(=N)N)C(=O)N[C@@H](CC(N)=O)C(N)=O)C1CCCCC1` ({Propanoyl(3-cHex)}-L[Chg][Dap]PRN-NH2), the result on Neuromedin-U receptor 2 was Active. As for `CC(C)C[C@H](NC(=O)CCC1CCCCC1)C(=O)N[C@@H](CC1CCCCC1)C(=O)N[C@@H](CN)C(=O)N1CCC[C@H]1C(=O)N[C@@H](CCCNC(=N)N)C(=O)N[C@@H](CC(N)=O)C(N)=O` ({Propanoyl(3-cHex)}-L[Cha][Dap]PRN-NH2), the outcome on Neuromedin-U receptor 2 was Active. `CC[C@H](C)[C@H](NC(=O)[C@H](CC(C)C)NC(=O)CCC1CCCCC1)C(=O)N[C@@H](CN)C(=O)N1CCC[C@H]1C(=O)N[C@@H](CCCNC(=N)N)C(=O)N[C@@H](CC(N)=O)C(N)=O` ({Propanoyl(3-cHex)}-LI[Dap]PRN-NH2): on Neuromedin-U receptor 2, the outcome was Active. For the compound `N=C(N)NCCC[C@H](NC(=O)[C@@H]1CCCN1C(=O)[C@H](CCCNC(=N)N)NC(=O)[C@H](Cc1ccccc1)NC(=O)[C@H](Cc1ccccc1)NC(=O)c1ccc2ccccc2n1)C(=O)N[C@@H](CC(N)=O)C(N)=O` (Quinaldoyl-FFRPRN-NH2), the outcome in assay [1] was inactive.

Regarding `CC(C)C[C@H](NC(=O)[C@@H]1Cc2ccccc2CN1)C(=O)N[C@@H](Cc1ccccc1)C(=O)N[C@@H](CCCNC(=N)N)C(=O)N1CCC[C@H]1C(=O)N[C@@H](CCCNC(=N)N)C(=O)N[C@@H](CC(N)=O)C(N)=O` (H-[Tic]LFRPRN-NH2), the result (on Neuromedin-U receptor 2; in assay [1]) was Active. On to `CCC[C@H](NC(=O)[C@H](CC(C)C)NC(=O)CCC1CCCCC1)C(=O)N[C@@H](CN)C(=O)N1CCC[C@H]1C(=O)N[C@@H](CCCNC(=N)N)C(=O)N[C@@H](CC(N)=O)C(N)=O` ({Propanoyl(3-cHex)}-L[Nva][Dap]PRN-NH2), for which the result at Neuromedin-U receptor 2 was Active. As to `CC(C)C[C@H](NC(=O)CCC1CCCCC1)C(=O)N[C@@H](CC1CCCCC1)C(=O)N[C@@H](CCCNC(=N)N)C(=O)N1CCC[C@H]1C(=O)N[C@@H](CCCNC(=N)N)C(=O)N[C@@H](CC(N)=O)C(N)=O` ({Propanoyl(3-cHex)}-L[Cha]RPRN-NH2), the outcome at Neuromedin-U receptor 2 was Active. As for `CC(C)C[C@H](NC(=O)Cc1ccccc1)C(=O)N[C@@H](Cc1ccccc1)C(=O)N[C@@H](CCCNC(=N)N)C(=O)N1CCC[C@H]1C(=O)N[C@@H](CCCNC(=N)N)C(=O)N[C@@H](CC(N)=O)C(N)=O` (PhAc-LFRPRN-NH2), in assay [1], the outcome was Active.

Turning to H-FLFRPRN-NH2, the result (at Neuromedin-U receptor 2; in assay [1]) was Active. With `CC(C)C[C@H](NC(=O)CCc1ccccc1)C(=O)N[C@@H](Cc1ccccc1)C(=O)N[C@@H](CCCCN)C(=O)N1CCC[C@H]1C(=O)N[C@@H](CCCNC(=N)N)C(=O)N[C@@H](CC(N)=O)C(N)=O` (Hydrocinnamoyl-LFKPRN-NH2), the result on Neuromedin-U receptor 2 was inactive.

For `CC(C)C[C@H](NC(=O)CCCc1ccccc1)C(=O)N[C@@H](Cc1ccccc1)C(=O)N[C@@H](CCCNC(=N)N)C(=O)N1CCC[C@H]1C(=O)N[C@@H](CCCNC(=N)N)C(=O)N[C@@H](CC(N)=O)C(N)=O` ({Butanoyl(4-Ph)}-LFRPRN-NH2), the result on Neuromedin-U receptor 2 was Active. As for `N=C(N)NCCC[C@H](NC(=O)[C@@H]1CCCN1C(=O)[C@H](CCCNC(=N)N)NC(=O)[C@H](Cc1ccccc1)NC(=O)[C@H](Cc1ccccc1)NC(=O)Cc1cccnc1)C(=O)N[C@@H](CC(N)=O)C(N)=O` ({Acetyl(3-pyridyl)}-FFRPRN-NH2), the result in assay [1] was Active. Consider `CC(C)C[C@H](NC(=O)CCc1ccccc1)C(=O)N[C@@H](Cc1ccccc1)C(=O)N[C@@H](CN)C(=O)N1CCC[C@H]1C(=O)N[C@@H](CCCNC(=N)N)C(=O)N[C@@H](CC(N)=O)C(N)=O` (Hydrocinnamoyl-LF[Dap]PRN-NH2), for which, on Neuromedin-U receptor 2, the outcome was Active.

As for `CC(C)C[C@H](NC(=O)CCc1cccnc1)C(=O)N[C@@H](Cc1ccccc1)C(=O)N[C@@H](CCCNC(=N)N)C(=O)N1CCC[C@H]1C(=O)N[C@@H](CCCNC(=N)N)C(=O)N[C@@H](CC(N)=O)C(N)=O` ({Propanoyl(3-(3-pyridyl))}-LFRPRN-NH2), the outcome in assay [1] was Active. As to `CC(C)C[C@H](NC(=O)CCc1ccccc1)C(=O)N[C@@H](Cc1ccccc1)C(=O)N[C@@H](CCN)C(=O)N1CCC[C@H]1C(=O)N[C@@H](CCCNC(=N)N)C(=O)N[C@@H](CC(N)=O)C(N)=O` (Hydrocinnamoyl-LF[Dab]PRN-NH2), the outcome on Neuromedin-U receptor 2 was Active. Consider `N=C(N)NCCC[C@H](NC(=O)[C@@H]1CCCN1C(=O)[C@H](CCCNC(=N)N)NC(=O)[C@H](Cc1ccccc1)NC(=O)[C@H](Cc1ccccc1)NC(=O)c1ccc2ncccc2c1)C(=O)N[C@@H](CC(N)=O)C(N)=O` ({Quinoline(6-carbonyl)}-FFRPRN-NH2), for which, in assay [1], the outcome was inactive. With `CC(C)C[C@H](NC(=O)CCc1ccccc1)C(=O)N[C@@H](CC1CCCCC1)C(=O)N[C@@H](CCCNC(=N)N)C(=O)N1CCC[C@H]1C(=O)N[C@@H](CCCNC(=N)N)C(=O)N[C@@H](CC(N)=O)C(N)=O` (Hydrocinnamoyl-L[Cha]RPRN-NH2), the result on Neuromedin-U receptor 2 was Active. In the case of `N=C(N)NCCC[C@H](NC(=O)[C@@H]1CCCN1C(=O)[C@H](CCCNC(=N)N)NC(=O)[C@H](Cc1ccccc1)NC(=O)[C@H](Cc1ccccc1)NC(=O)Cn1ccnc1)C(=O)N[C@@H](CC(N)=O)C(N)=O` (X1-FFRPRN-NH2), the outcome in assay [1] was Active.

As for `N=C(N)NCCC[C@H](NC(=O)[C@@H]1CCCN1C(=O)[C@H](CCCNC(=N)N)NC(=O)[C@H](Cc1ccccc1)NC(=O)[C@H](Cc1ccccc1)NC(=O)Cc1ccncc1)C(=O)N[C@@H](CC(N)=O)C(N)=O` ({Acetyl(4-pyridyl)}-FFRPRN-NH2), in assay [1], the outcome was Active. `CC(C)C[C@H](NC(=O)CCc1ccccc1)C(=O)N[C@@H](Cc1ccccc1)C(=O)N[C@@H](CCNC(=N)N)C(=O)N1CCC[C@H]1C(=O)N[C@@H](CCCNC(=N)N)C(=O)N[C@@H](CC(N)=O)C(N)=O` (Hydrocinnamoyl-LF[Agb]PRN-NH2): the result at Neuromedin-U receptor 2 was Active.

As for `CC(C)C[C@H](NC(=O)CCC1CCCCC1)C(=O)N[C@@H](Cc1ccccc1)C(=O)N[C@@H](CCCNC(=N)N)C(=O)N1CCC[C@H]1C(=O)N[C@@H](CCCNC(=N)N)C(=O)N[C@@H](CC(N)=O)C(N)=O` ({Propanoyl(3-cHex)}-LFRPRN-NH2), the result on Neuromedin-U receptor 2 was Active. Turning to `N=C(N)NCCC[C@H](NC(=O)[C@@H]1CCCN1C(=O)[C@H](CCCNC(=N)N)NC(=O)[C@H](Cc1ccccc1)NC(=O)[C@H](Cc1cccc2ccccc12)NC(=O)CCc1cccnc1)C(=O)N[C@@H](CC(N)=O)C(N)=O` ({Propanoyl(3-(3-pyridyl))}-[1Nal]FRPRN-NH2), in assay [1], the result was Active. Still for that read-out and setting: the value for `N=C(N)NCCC[C@H](NC(=O)[C@@H]1CCCN1C(=O)[C@H](CCCNC(=N)N)NC(=O)[C@H](Cc1ccccc1)NC(=O)[C@H](Cc1ccccc1)NC(=O)Cc1ccccn1)C(=O)N[C@@H](CC(N)=O)C(N)=O` ({Acetyl(pyridin-2-yl)}-FFRPRN-NH2) was “Active”. In the case of `N=C(N)NCCC[C@H](NC(=O)[C@@H]1CCCN1C(=O)[C@H](CCCNC(=N)N)NC(=O)[C@H](Cc1ccccc1)NC(=O)[C@H](Cc1c[nH]c2ccccc12)NC(=O)CCc1cccnc1)C(=O)N[C@@H](CC(N)=O)C(N)=O` ({Propanoyl(3-(3-pyridyl))}-WFRPRN-NH2), in assay [1], the result was Active.
